# Measured values from article PMC12350853 (Discover Nano, 2025).
# “Also recorded” adds a separate entry of the source.
# Tests used:
# male adult Wistar rats = experiment: Serum biochemical parameters after repeated intravenous injection; assay type: in vivo, rat; conditions: ten injections at 72-hour intervals, vs control
# In short: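 Male adult Wistar rats (five groups, ten per group) received free or Fe–Co MOF-loaded test compound i.v. at 0.4 or 0.8 mg/kg, ten injections every 72 h. Retro-orbital blood was centrifuged immediately at 5,000 rpm for 10 min. AST, ALT, BUN and creatinine were run on an autoanalyzer with commercial kits. Results are mean ± SD, tested by ANOVA with post hoc comparison against control.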
# liver [1] = experiment: Liver MDA level; assay type: in vivo, rat; conditions: dose not given
# In short: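 After ten i.v. injections 72 h apart of free or Fe–Co MOF-loaded test compound (0.4 or 0.8 mg/kg) in male Wistar rats, liver malondialdehyde was measured by a modified literature method. Assays were repeated three times. Results are mean ± SD, compared by ANOVA with post hoc test.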
# liver [2] = experiment: Liver histopathology and semi-quantitative damage score; assay type: in vivo, rat
# In short: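 Male Wistar rats received free or Fe–Co MOF-loaded test compound at 0.4 or 0.8 mg/kg i.v., ten doses 72 h apart. Fixed liver was ethanol-dehydrated, xylene-cleared, paraffin-embedded, microtome-sectioned and H&E-stained. Two specialists scored blindly on a 1–4 scale, and also rated pyknotic nuclei, inflammatory infiltration, bleeding and necrosis each 0–3. Results are mean ± SD.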
# kidney = experiment: Kidney histopathology and semi-quantitative damage score; assay type: in vivo, rat; conditions: for kidney histopathological findings: Masson trichrome
# In short: (§1)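 Fifty male adult Wistar rats were split into five groups (23–24 °C, 12 h light/dark). Test compound, free or loaded in Fe–Co MOF, was given at 0.4 or 0.8 mg/kg i.v., ten injections at 72 h intervals. Rats were euthanised with pentobarbital sodium 200 mg/kg. H&E sections were scored 1 (normal) to 4 (severe) against organ-specific lesion criteria, blinded, by two specialists.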
# heart = experiment: Heart histopathology and semi-quantitative damage score; assay type: in vivo, rat; conditions: for heart histopathological findings: H&E
# In short: as §1
# testis = experiment: Testis histopathology and semi-quantitative damage score; assay type: in vivo, rat; conditions: for Testis damage score (TDS): scale 1 normal to 4 severe, mean ± SD
# In short: as §1
# [3] = cited from earlier work
# [4] = 0.4 mg/kg i.v., scale 1 normal to 4 severe, mean ± SD
compound,measurement,setting,value
"CC(C)C[C@H](NC(=O)[C@H](CCc1ccccc1)NC(=O)CN1CCOCC1)C(=O)N[C@@H](Cc1ccccc1)C(=O)N[C@@H](CC(C)C)C(=O)[C@@]1(C)CO1 [CFZ, Carfilzomib]",serum creatinine levels,male adult Wistar rats; 0.4 mg/kg i.v.,elevation was not observed
same,ALT levels,male adult Wistar rats; 0.8 mg/kg i.v.,significantly increased
same,serum AST levels,male adult Wistar rats; 0.8 mg/kg i.v.,Significant elevation
same,serum BUN levels,male adult Wistar rats; 0.8 mg/kg i.v.,no significant effect
same,serum creatinine levels,male adult Wistar rats; 0.8 mg/kg i.v.,higher serum creatinine levels
same,liver lipid peroxidation,liver [1],significant increase
same,liver histopathological findings,liver [2]; 0.4 mg/kg i.v.,normal liver appearance
same,Liver damage score (LDS),liver [2]; [4],1.6 ± 0.51
same,liver histopathological findings,liver [2]; 0.8 mg/kg i.v.,"necrosis, inflammatory cell accumulation, and disarray of hepatic cords"
same,kidney histopathological findings,kidney; 0.4 mg/kg i.v.,normal proximal and distal tubules with normal-sized nuclei
same,Renal damage score (RDS),kidney; [4],1.5 ± 0.75
same,kidney histopathological findings,kidney; 0.8 mg/kg i.v.,glomerulosclerosis characterized by swollen lining epithelium and narrowing of the proximal tubule lumen
same,heart histopathological findings,heart; 0.4 mg/kg i.v.,mild inflammatory cell infiltration
same,Heart damage score (HDS),heart; [4],1.25 ± 0.46
same,heart histopathological findings,"heart; 0.8 mg/kg i.v., listed as free Carfilzomib","inflammatory cell infiltration, bleeding, and necrosis; also recorded: severe necrosis"
same,cardiotoxicity by histopathological data,heart; overall statement,severe cardiotoxicity
same,testis histopathological findings,testis; 0.4 mg/kg i.v.,"no evidence of inflammation, necrosis, or cellular infiltrates"
same,Testis damage score (TDS),testis; 0.4 mg/kg i.v.,1.2 ± 0.4
same,testis histopathological findings,testis; 0.8 mg/kg i.v.,multinucleated giant Sertoli cells
same,Testis damage score (TDS),testis; 0.8 mg/kg i.v.,1.42 ± 0.53
same,half-life,[3],~ 30 min
